Among the data in ChEMBL document CHEMBL2311375, “Synthesis and characterization of a small analogue of the anticancer natural product leinamycin” (Bioorg Med Chem, 2013) are Activity values, retold here.

Active and inactive are the calls of the source. The calls are words filed in the database; no cut-off is given here.

A short description of assay [1]: Induction of oxidative supercoiled double-stranded plasmid DNA strand (unknown origin) cleavage at 250 uM after 3 to 15 hrs using ethidium bromide staining by agarose gel electrophoresis in presence of 375 uM 2-mercaptoethanol and catalase. Put shortly:
(§1)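 Supercoiled plasmid DNA (30 μM bp) incubated 3–15 h at 37 °C in sodium phosphate buffer (50 mM, pH 7) with 10% v/v acetonitrile. Final concentrations: compound 250 μM, 2-mercaptoethanol 375 μM where added. Catalase (100 μg/mL) added before compound where used. Forms I and II resolved on 0.9% agarose gel (80 V, 3 h, 1x TAE), stained with ethidium bromide, visualized by UV and quantified by image analysis. Breaks per plasmid S = −ln f1, f1 = fraction form I.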

A short description of assay [2]: Induction of supercoiled double-stranded plasmid DNA strand (unknown origin) cleavage at 250 uM after 3 to 15 hrs using ethidium bromide staining by agarose gel electrophoresis. Put shortly: as §1
A short description of assay [3]: Induction of oxidative supercoiled double-stranded plasmid DNA strand (unknown origin) cleavage at 250 uM after 3 to 15 hrs using ethidium bromide staining by agarose gel electrophoresis in presence of 375 uM 2-mercaptoethanol. Put shortly: as §1

As to `O=c1s[s+]([O-])c2ccccc12` (configuration not stated), the outcome in assay [1] and in assay [2] was inactive. The outcome in assay [3] was Active.

Regarding `CC(C)=CCCC1(C)CC(=O)S[S+]1[O-]` (mixture of isomers), the result in assay [1] and in assay [2] was inactive. The outcome in assay [3] was Active.

Turning to `CC(C)=CCCC1(C)CC(=O)S[S+]1[O-]` (single isomer, unassigned), the outcome in assay [1] and in assay [2] was inactive. Also, the result in assay [3] was Active.

As to `CC(C)=CCCC1(C)CC(=O)S[S+]1[O-]` (configuration not stated), the result in assay [1] and in assay [2] was inactive. In assay [3], the outcome was Active.
